Values after ≈ are worked out from the molar mass of the structure shown. Active and inactive are the calls of the source. The calls are words filed in the database; no cut-off is given here.
Assays:
Leishmania donovani [1] = assay: Antileishmanial activity against Leishmania donovani promastigotes after 48 hrs at 40 ug/mL by Alamar blue assay; type: functional, organism-based
Vero [2] = assay: Cytotoxicity against Vero cells up to 23.8 ug/mL by neutral red assay; type: cell-based; conditions: chlorocebus sabaeus
LLC-PK1 [3] = assay: Cytotoxicity against LLC-PK1 cells up to 23.8 ug/mL by neutral red assay; type: cell-based, Sus scrofa; conditions: pig
[4] = system: Mycobacterium intracellulare; assay: Antimicrobial activity against Mycobacterium intracellular; type: functional, organism-based
Outline: (§1)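 Samples in DMSO serially diluted in 0.9% saline, tested in duplicate; inocula set against 0.5 McFarland standard (absorbance 630 nm) and diluted in broth to recommended levels. Growth, solvent and media controls included. Read at 630 nm, or fluorescence 544ex/590em for M. intracellulare (modified Alamar Blue), before and after incubation; IC50 from percent growth versus concentration.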

Aspergillus fumigatus = assay: Antifungal activity against Aspergillus fumigatus; type: functional, organism-based; outline: as §1
Candida albicans [5] = assay: Antifungal activity against Candida albicans; type: functional, organism-based; outline: as §1
Staphylococcus aureus [6] = assay: Antibacterial activity against methicillin-resistant Staphylococcus aureus at 20 ug/mL; type: functional, organism-based
Outline: (§2)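 Samples in DMSO, serially diluted in 0.9% saline, tested in duplicate. Inoculum set against the 0.5 McFarland standard by absorbance at 630 nm, then diluted in broth. Growth, solvent and media controls included. Absorbance read at 630 nm before and after incubation. IC50 taken from percent growth versus concentration. Inactivity was scored at 20 µg/mL.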

Cryptococcus neoformans [7] = assay: Antifungal activity against Cryptococcus neoformans; type: functional, organism-based; outline: as §1
Plasmodium falciparum [8] = assay: Antimalarial activity against Plasmodium falciparum D6; type: functional, organism-based
Outline: (§3)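 P. falciparum-infected erythrocytes at 2% parasitemia, 2% hematocrit in RPMI 1640 with 10% human serum and 60 µg/mL amikacin, exposed to serial dilutions 72 h at 37 °C under 90% N2/5% O2/5% CO2. Parasite LDH measured with Malstat reagent then NBT/PES, stopped with 5% acetic acid, A650; IC50 from dose–response. DMSO 0.25% vehicle.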

Plasmodium falciparum [9] = assay: Antimalarial activity against Plasmodium falciparum W2; type: functional, organism-based; outline: as §3
Vero [10] = assay: Cytotoxicity against Vero cells up to 4.76 ug/mL by neutral red assay; type: cell-based; conditions: chlorocebus sabaeus
LLC-PK1 [11] = assay: Cytotoxicity against LLC-PK1 cells up to 4.76 ug/mL by neutral red assay; type: cell-based, Sus scrofa; conditions: pig
Candida albicans [12] = assay: Antifungal activity against Candida albicans at 20 ug/mL; type: functional, organism-based
Cryptococcus neoformans [13] = assay: Antifungal activity against Cryptococcus neoformans at 20 ug/mL; type: functional, organism-based
Leishmania donovani [14] = assay: Antileishmanial activity against Leishmania donovani promastigotes after 48 hrs by Alamar blue assay; type: functional, organism-based
Outline: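 L. donovani promastigotes grown in RPMI 1640 + 10% fetal calf serum at 26 °C; 3-day culture diluted to 5 × 10^5/mL, drug dilutions made directly in suspension, 48 h at 26 °C. Alamar blue fluorescence 544 nm ex/590 nm em; IC50 and IC90 from percent growth vs concentration curves.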

Vero [15] = assay: Cytotoxicity against Vero cells by neutral red assay; type: cell-based; conditions: chlorocebus sabaeus
Outline: (§4)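 Cells seeded 25,000/well, grown 24 h, then exposed to samples 48 h; viable cells quantified by neutral red uptake. IC50 taken from logarithmic plots of growth inhibition versus concentration; DMSO vehicle control.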

LLC-PK1 [16] = assay: Cytotoxicity against LLC-PK1 cells by neutral red assay; type: cell-based; conditions: Sus scrofa; outline: as §4
Staphylococcus aureus [17] = assay: Antibacterial activity against methicillin-resistant Staphylococcus aureus; type: functional, organism-based; outline: as §2

| SMILES | Activity (Leishmania donovani [1]) | Activity (Vero [2]) | Activity (LLC-PK1 [3]) | Activity [4] | Activity (Aspergillus fumigatus) | IC50 (Candida albicans [5]) [µg/mL] | Activity (Staphylococcus aureus [6]) | IC50 (Cryptococcus neoformans [7]) [µg/mL] | Activity (Plasmodium falciparum [8]) | Activity (Plasmodium falciparum [9]) | Activity (Vero [10]) | Activity (LLC-PK1 [11]) | Activity (Candida albicans [12]) | Activity (Cryptococcus neoformans [13]) | IC50 (Leishmania donovani [14]) [µg/mL] | IC90 (Leishmania donovani [14]) [µg/mL] | IC50 (Vero [15]) [µg/mL] | IC50 (LLC-PK1 [16]) [µg/mL] | IC50 (Staphylococcus aureus [17]) [µg/mL] |
| --- | --- | --- | --- | --- | --- | --- | --- | --- | --- | --- | --- | --- | --- | --- | --- | --- | --- | --- | --- |
| C=CCOc1cc(O)c(C(C)=O)c(O)c1C(C)=O | inactive | Not Active | Not Active | – | – | – | – | – | – | – | – | – | – | – | – | – | – | – | – |
| O=C(O)c1cn(C2CC2)c2cc(N3CCNCC3)c(F)cc2c1=O | – | – | – | inactive | inactive | – | – | – | – | – | – | – | – | – | – | – | – | – | – |
| CCC(=O)c1c(O)c(C)c(O)c(C=O)c1O | inactive | – | – | inactive | inactive | 5 (≈ 22.3 µM) | inactive | 20 (≈ 89.2 µM) | inactive | inactive | Not Active | Not Active | – | – | – | – | – | – | – |
| Cc1c(O)c(C=O)c(O)c(C=O)c1O | inactive | – | – | inactive | inactive | – | inactive | – | inactive | inactive | Not Active | Not Active | inactive | inactive | – | – | – | – | – |
| N=C(N)c1ccc(OCCCCCOc2ccc(C(=N)N)cc2)cc1 [PENTAMIDINE] | – | – | – | inactive | inactive | – | – | – | – | – | – | – | – | – | 1.5 (≈ 4.41 µM) | 4.9 (≈ 14.4 µM) | – | – | – |
| Cc1c(O)c(C=O)c(O)c(C(=O)CC(C)C)c1O [GRANDINOL] | – | – | – | inactive | inactive | 10 (≈ 39.6 µM) | – | 10 (≈ 39.6 µM) | inactive | inactive | – | – | – | – | 21 (≈ 83.2 µM) | 39 (≈ 155 µM) | 8 (≈ 31.7 µM) | 7 (≈ 27.7 µM) | 8 (≈ 31.7 µM) |
| C[C@@H]1[C@H](O)[C@@H](C)/C=C/C=C/C=C/C=C/C=C/C=C/C=C/[C@H](O[C@@H]2O[C@H](C)[C@@H](O)[C@H](N)[C@@H]2O)C[C@@H]2O[C@](O)(C[C@@H](O)C[C@@H](O)[C@H](O)CC[C@@H](O)C[C@@H](O)CC(=O)O[C@H]1C)C[C@H](O)[C@H]2C(=O)O [AMPHOTERICIN B] | – | – | – | inactive | inactive | 0.3 (≈ 0.325 µM) | – | 0.7 (≈ 0.758 µM) | – | – | – | – | – | – | 0.32 (≈ 0.346 µM) | 0.9 (≈ 0.974 µM) | – | – | – |
| CC(=O)c1c(O)cc(O)c(C(C)=O)c1O | – | – | – | inactive | inactive | – | inactive | – | inactive | inactive | – | – | inactive | inactive | 27 (≈ 128 µM) | > 40 | 12 (≈ 57.1 µM) | 11 (≈ 52.3 µM) | – |
| C[C@@H]1CC[C@H]2[C@@H](C)C(=O)O[C@@H]3O[C@@]4(C)CC[C@@H]1[C@]32OO4 | – | – | – | inactive | inactive | – | – | – | – | – | – | – | – | – | – | – | – | – | – |
| CC(C)CC(=O)c1c(O)c(C=O)c(O)c(C=O)c1O [JENSENONE] | – | – | – | inactive | inactive | 5.5 (≈ 20.7 µM) | – | – | inactive | inactive | Not Active | Not Active | – | inactive | 19 (≈ 71.4 µM) | 35 (≈ 131 µM) | – | – | 20 (≈ 75.1 µM) |
| CC(C)CC(=O)c1c(O)cc(O)c(C=O)c1O | – | – | – | inactive | inactive | – | inactive | – | inactive | inactive | – | – | inactive | inactive | 27 (≈ 113 µM) | 40 (≈ 168 µM) | 14 (≈ 58.8 µM) | 9.5 (≈ 39.9 µM) | – |
| CC(C)CCOc1cc(O)c(CCC(C)C)c(O)c1C=O | – | – | – | – | – | – | – | – | – | – | – | – | – | – | 10 (≈ 34 µM) | 36 (≈ 122 µM) | 4.6 (≈ 15.6 µM) | 11.5 (≈ 39.1 µM) | – |
| CC(=O)c1c(O)cc(OCCC(C)C)c(C(C)=O)c1O | – | Not Active | Not Active | – | – | – | – | – | – | – | – | – | – | – | 40 (≈ 143 µM) | > 40 | – | – | – |
| CCC(=O)c1c(O)cc(O)c(C=O)c1O | inactive | – | – | inactive | inactive | – | inactive | 15 (≈ 71.4 µM) | inactive | inactive | – | – | inactive | – | – | – | 18 (≈ 85.6 µM) | 11 (≈ 52.3 µM) | – |
